Measured values taken from ChEMBL document CHEMBL3091364, “Benzyloxybenzylammonium chlorides: Simple amine salts that display anticonvulsant activity” (Bioorg Med Chem, 2013).
Each block holds one compound with its values, some of them ahead of it. Calls of active or inactive are those of the source. The calls are words filed in the database; no cut-off is given here.

Key:
[1] = Cytotoxicity against rat embryonic cortical neurons assessed as loss of membrane integrity at 20 uM; details: cortical neurone
Rattus norvegicus [2] = assay: Anticonvulsant activity in ip dosed albino Sprague-Dawley rat assessed as protection against maximal electroshock-induced seizures measured at 0.5 hrs; assay type: functional
Outline: (§1)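 Screened under the NINDS ASP in male albino Carworth Farms No. 1 mice (ip) or male albino Sprague-Dawley rats (ip or po), using MES, 6 Hz (32 mA) and subcutaneous pentylenetetrazol seizure tests. Initial qualitative tests used preset doses (e.g., 30, 50, 100 mg/kg). ED50 values with 95% confidence intervals came from dose–response data collected at the time of peak effect.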

Mus musculus [3] = assay: Anticonvulsant activity in corneally kindled mouse assessed as protection against seizure at 20 mg/kg, ip; assay type: functional, organism-based; design: dose 20 mg/kg
Outline: (§2)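 Corneally kindled mouse seizure model with ip dosing. Protection was scored in 4 animals, and the average seizure score was recorded.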

Rattus norvegicus [4] = species on record: Rattus norvegicus; assay: Induction of Na+ channel slow inactivation in rat embryonic cortical neurons at 10 uM by whole-cell voltage clamp assay
Rattus norvegicus [5] = species on record: Rattus norvegicus; assay: Induction of voltage-dependent Na+ channel fast inactivation in rat embryonic cortical neurons at 10 uM by whole-cell voltage clamp assay (reference value: - 51.1 +/- 1.4 mV)
[6] = Toxicity in ip dosed albino Sprague-Dawley rat assessed as behavioral changes measured at 0.5 hrs; assay type: organism-based; details: in vivo
Outline: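 Male albino Sprague-Dawley rats given compound intraperitoneally or orally (NINDS ASP); neurological impairment judged from behavioral toxicity effects. Preset screening doses (e.g., 30 mg/kg); for adequately active compounds, TD50 (mg/kg, 95% confidence intervals) derived from dose–effect data at time of peak effect.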

Rattus norvegicus [7] = species on record: Rattus norvegicus; assay: Inhibition of Na+ channel in rat embryonic cortical neurons assessed as frequency-dependent decrease in current amplitude at 10 uM at -80 mV holding potential by whole-cell voltage clamp assay
Mus musculus [8] = assay: Anticonvulsant activity in corneally kindled mouse assessed as protection against seizure at 78 mg/kg, ip; assay type: functional, organism-based; design: dose 78 mg/kg; outline: as §2
Mus musculus [9] = assay: Anticonvulsant activity in ip dosed albino CF-1 mouse assessed as protection against maximal electroshock-induced seizures measured at 0.5 to 2 hrs; assay type: functional; details: albino CF-1, ip; outline: as §1
Mus musculus [10] = assay: Anticonvulsant activity in ip dosed albino CF-1 mouse assessed as protection against subcutaneous metrazol-induced seizure measured at 0.5 hrs; assay type: functional; details: albino CF-1, 0.5 h; outline: as §1
Mus musculus [11] = assay: Anticonvulsant activity in ip dosed albino CF-1 mouse assessed as protection against 6 Hz psychomotor seizure measured at 1 hr; assay type: functional; details: albino CF-1, ip; outline: as §1
Rattus norvegicus [12] = assay: Anticonvulsant activity in ip dosed albino Sprague-Dawley rat assessed as protection against maximal electroshock-induced seizures measured at 0.25 to 0.5 hrs; assay type: functional; outline: as §1
Mus musculus [13] = assay: Anticonvulsant activity in corneally kindled mouse assessed as protection against seizure at 28 mg/kg, ip; assay type: functional, organism-based; design: dose 28 mg/kg; outline: as §2
Mus musculus [14] = assay: Anticonvulsant activity in albino CF-1 mouse assessed as protection against maximal electroshock-induced seizures at 100 mg/kg, ip; assay type: functional, organism-based; design: dose 100 mg/kg; outline: as §1

Activity (Rattus norvegicus [4]): Active | V1/2 (Rattus norvegicus [5]): -66.4 mV | inhibition (Rattus norvegicus [7]): inactive
SMILES: Cl.NCc1ccc(OCc2ccccc2OC(F)(F)F)cc1
Activity [1]: Toxic | ED50 (Rattus norvegicus [2]): 18 mg/kg | Activity (Mus musculus [3]): Active | TD50 at 0.5 h [6]: 81 mg/kg

SMILES: Cl.NCc1ccc(OCc2cccc(Cl)c2)cc1
Activity (Mus musculus [8]): Active

SMILES: Cl.NCc1ccc(OCc2ccccc2)cc1
ED50 (Mus musculus [9]): > 100 mg/kg

SMILES: Cl.NCc1ccc(OCc2cccc(OC(F)(F)F)c2)cc1
ED50 (Mus musculus [10]): > 170 mg/kg | ED50 (Mus musculus [11]): 50 mg/kg | ED50 (Rattus norvegicus [12]): < 30 mg/kg | Activity (Mus musculus [13]): Active

SMILES: Cl.NCc1ccc(OCc2cccc(F)c2)cc1
Activity (Mus musculus [14]): Active
